The values below come from ChEMBL document CHEMBL5715946 (Chem Biol, 2010).

Active and inactive are the calls of the source. The rule behind the calls is not given here.

Assay [1] can be described thus: Upregulation of catalase gene expression in serum-deprived neonatal Wistar rat cardiomyocyte at 0.37 uM incubated for 21 hrs by microarray analysis relative to control. The format is functional, Cardiac muscle cell. Put shortly: (§1)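 Primary neonatal rat cardiomyocytes, isolated by proteinase digestion with preplating to deplete nonmyocytes, cultured in serum-free medium with or without 0.37 μM compound for 21 hr. Total RNA was recovered and global expression profiled on an Affymetrix GeneChip rat genome U34A array (about 7000 known genes). Change is relative to untreated cells.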

Another assay has as its system H9c2. The experiment in a line: Effect on protein oxidation in rat H9c2 cells at 10 uM incubated for 24 hrs under serum-free medium by Western blot analysis. The format is functional, cell-based. In general terms: Immunoblotting shows a protein as a band on a membrane.
Assay [2] concerns Cardiac muscle cell. Description: Cytoprotective activity against serum deprivation-induced neonatal Wistar rat cardiomyocyte death assessed as suppression of internucleosomal cleavage of genomic DNA at 0.37 uM measured after 3 days by agarose gel electrophoresis. The format is functional, cell-based. The note with it: time 3.0 day. Put shortly:
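Neonatal rat cardiomyocytes held with or without 0.37 μM compound in serum-free medium for 3 days. Genomic DNA then isolated and internucleosomal laddering examined by agarose gel electrophoresis.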

Assay [3] addresses Macrophage migration inhibitory factor (Rattus norvegicus, UniProt P30904). Description: Inhibition of recombinant rat MIF expressed in Escherichia coli BL21 (DE3) assessed as reduction in tautomerase activity using L-dopachrome carboxy-methyl ester as substrate by spectrophotometry. The gist of the method:
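Purified recombinant rat MIF tautomerase assayed with purified L-dopachrome carboxy-methyl ester as substrate in pH 6.0 buffer; rate taken over the initial 30 s. Mean ± SD, n = 4.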

For the next assay, the species on record is Rattus norvegicus. Description: Binding affinity to rat 6His-tagged VILIP3 expressed in Escherichia coli BL21 (DE3) at 400 nM incubated for 6 hrs using labelled compound by scintillation proximity assay. The gist of the method:
(§2)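 Scintillation proximity assay: 6His-tagged protein (hMIF, rat GST Ya or rat VILIP3) captured on copper His-tag SPA beads with [3H]-BTZO-1; emitted light counted on a microplate scintillation counter. Mean of n = 2.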
(In general: SPA uses beads or plates that emit light when radiolabelled molecules are held near them.)

Assay [4] deals with Antioxidant response element. Description: Induction of ARE activity in serum-deprived neonatal Wistar rat cardiomyocytes assessed as increase in GST Ya expression up to 400 nM measured after 24 hrs by Western blot analysis. The format is cell-based. The note with it: Cardiomyocyte. The gist of the method:
(§3)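 Neonatal rat cardiomyocytes exposed to samples or vehicle in M-199 with 1% penicillin-streptomycin, no serum, for 24 hr. GST Ya and HO-1 mRNA measured by real-time qPCR (mean ± SD, n = 3); protein by western blot with β-actin as control.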

For assay [5], the target named is Macrophage migration inhibitory factor (Rattus norvegicus) (UniProt P30904). The experiment in a line: Inhibition of [3H]-BTZO-1 binding to recombinant rat C-terminal His-tagged MIF expressed in Escherichia coli BL21 (DE3) measured after 3 hrs by SPA.
Target sequence in this assay (P30904 whole entry, looked up): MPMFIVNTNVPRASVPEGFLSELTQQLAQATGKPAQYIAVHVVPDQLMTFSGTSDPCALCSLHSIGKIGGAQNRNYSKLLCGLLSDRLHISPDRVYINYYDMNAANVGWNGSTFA
Assay [6] relates to Cardiac muscle cell. Description: Cytoprotective activity against serum deprivation-induced neonatal Wistar rat cardiomyocyte death assessed as increase in cell viability measured after 4 days by WST-8 assay. The format is functional. Put shortly: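 Primary neonatal rat cardiomyocytes were isolated by proteinase digestion, with preplating to remove adherent non-myocytes. Death was induced by serum deprivation at low density (3×10^5 cells/ml) for 4 days with compound present. Viability was read by WST-8. MEC1.5 is the concentration giving a 50% rise in viability. n = 3.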
A general note: Tetrazolium dyes change colour on reduction, which living cells bring about.

For assay [7], the system named is Antioxidant response element. The experiment in a line: Induction of ARE-mediated HO-1 mRNA expression in MIF siRNA transfected rat H9c2 cells at 3 uM measured after 24 hrs in presence of rat MIF by RT-qPCR analysis. The format is cell-based. Put shortly: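 H9c2 cells transfected with MIF siRNA or control siRNA (100 nM, Oligofectamine), then treated with 3 μM compound with or without 0.8 μM rMIF for 24 hr. GST Ya and HO-1 mRNA by real-time qPCR; mean ± SD, n = 3. MIF effect on drug efficacy tested by Aspin-Welch test.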

Assay [8] can be described thus: Upregulation of 3-methylcholanthrene-inducible truncated UDP-glucuronosyl transferase gene expression in serum-deprived neonatal Wistar rat cardiomyocyte at 0.37 uM incubated for 21 hrs by microarray analysis relative to control. The format is functional, Cardiac muscle cell. Put shortly:
(§4)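 Primary neonatal rat cardiomyocytes cultured with or without 0.37 μM compound in serum-free medium for 21 hr. Total RNA profiled on the rat genome U34A GeneChip array (about 7000 known genes).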

Assay [9] deals with Macrophage migration inhibitory factor (Rattus norvegicus) (UniProt P30904). Description: Induction of MIF-stimulated ARE activity in rat H9c2 cells assessed as increase in HO-1 expression at 3 uM incubated for 6 hrs by RT-qPCR analysis. The format is cell-based.
Target sequence in this assay (P30904 2-115 limits assumed): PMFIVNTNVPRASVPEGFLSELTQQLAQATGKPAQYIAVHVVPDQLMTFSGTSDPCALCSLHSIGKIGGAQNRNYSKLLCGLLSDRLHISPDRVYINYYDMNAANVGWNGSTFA
The target in assay [10] is T1, Macrophage migration inhibitory factor (Homo sapiens, UniProt P14174).
T1 sequence (P14174 whole entry): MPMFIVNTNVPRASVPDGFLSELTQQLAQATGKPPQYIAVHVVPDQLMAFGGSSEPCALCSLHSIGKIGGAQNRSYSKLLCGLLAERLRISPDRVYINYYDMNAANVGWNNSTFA
Description: Binding affinity to BTZO-12 sensor chip immobilized human MIF expressed in Escherichia coli BL21 (DE3) by SPR analysis. The gist of the method: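 Sensor chip carrying immobilized BTZO-12; MIF (wild type or point mutants) passed over it and specific binding monitored by surface plasmon resonance.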

Assay [11] can be described thus: Upregulation of multidrug resistance protein gene expression in serum-deprived neonatal Wistar rat cardiomyocyte at 0.37 uM incubated for 21 hrs by microarray analysis relative to control. The format is functional, Cardiac muscle cell. The gist of the method:
as §1

For assay [12], the target named is T1, Macrophage migration inhibitory factor. The experiment in a line: Binding affinity to recombinant human C-terminal His-tagged MIF expressed in Escherichia coli BL21 (DE3) at 400 nM incubated for 6 hrs using labelled compound by scintillation proximity assay. The gist of the method:
as §2

Assay [13] is described as follows: Reduction in MIF expression in MIF siRNA transfected rat H9c2 cell culture medium at 3 uM measured after 24 hrs ELISA relative to control. The class given is functional. More on the design: scale not given: the % may be the effect or the level left. Put shortly:
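H9c2 cells transfected with 100 nM rat MIF siRNA or negative-control siRNA using Oligofectamine in Opti-MEM, then treated with 3 μM compound for 24 hr. MIF mRNA by real-time qPCR; MIF protein in cell lysate and medium by ELISA. Mean ± SD, n = 3.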

Assay [14] relates to Antioxidant response element. Description: Induction of rat ARE activity expressed in MIF-stimulated rat H9c2 cells assessed as increase in ARE luciferase activity at 1 uM measured after 24 hrs by steady-glo luciferase Assay. The format is cell-based. Put shortly:
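H9c2 cells transiently transfected with pGL3-ARE-Luc (rat GST Ya ARE) or mutant-ARE control plasmid, then treated with rMIF with or without 1 μM compound for 24 hr. Luciferase by Steady-Glo; mean ± SD, n = 4.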

The test system of assay [15] is Antioxidant response element. The experiment in a line: Induction of ARE activity in serum-deprived neonatal Wistar rat cardiomyocytes assessed as increase in HO-1 mRNA level up to 3 uM measured after 24 hrs by RT-qPCR analysis. The format is cell-based. The note with it: Cardiomyocyte. The gist of the method:
as §3

A short description of assay [16]: Upregulation of NAD(P)H: quinone reductase gene expression in serum-deprived neonatal Wistar rat cardiomyocyte at 0.37 uM incubated for 21 hrs by microarray analysis relative to control. The class given is functional, Cardiac muscle cell. Put shortly:
as §4

A short description of assay [17]: Upregulation of UDP glucuronosyltransferase, exon 1 gene expression in serum-deprived neonatal Wistar rat cardiomyocyte at 0.37 uM incubated for 21 hrs by microarray analysis relative to control. The class given is functional, Cardiac muscle cell. Put shortly: as §4
The nature of assay [18]: Upregulation of Fischer 344 GST Yc subunit gene expression in serum-deprived neonatal Wistar rat cardiomyocyte at 0.37 uM incubated for 21 hrs by microarray analysis relative to control. The format is functional, Cardiac muscle cell. The gist of the method: as §4

Chain of Macrophage migration inhibitory factor (Rattus norvegicus, UniProt P30904) (P30904 2-115 limits assumed): as the sequence (P30904 2-115 limits assumed) above

The term IC50 denotes the concentration that inhibits the measured activity by half. Usually Kd stands for the constant that tells how readily two partners part at equilibrium. For `O=c1nc(-c2ccccn2)sc2ccccc12` [BTZO-1], the “fold change (FC)” value in assay [1] was 2.3; in [8], 2.2; in assay [11], 2.7; in assay [16], 9.4; in assay [17], 5; in assay [18], 2.3. The outcome in the assay on H9c2 and in the assay listed under Rattus norvegicus was inactive. For the same compound, the result (with Cardiac muscle cell [2]; in assay [4]; in assay [7]; in assay [9]; in assay [14]; in assay [15]) was Active. In addition, the IC50 in assay [3] was above 30000 nM; in assay [5], 71 nM. Also, the MEC1.5 in the assay on Cardiac muscle cell [6] (time 4 day) amounted to 16 nM. Further, the Activity result is “Dose-Dependent Effect” in the assay with Cardiac muscle cell [6] (time 4.0 day) and around 75% in assay [13]. For the same compound, the Kd in [10] was determined as 88 nM; in assay [12], 68.6 nM.
